# According to ChEMBL document CHEMBL1141407, “Synthesis and evaluation of 1,2,3-triazole containing analogues of the immunostimulant alpha-GalCer” (2007):
# Calls of active or inactive are those of the source. No cut-off for these calls is given here.
# Experiments:
# Splenocyte [1] = assay: Stimulation of IL4 secretion from C57BL/6 mouse splenocytes at 125 ng/mL after 72 hrs; type: functional
# How it was run: (§1)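 Splenocytes from naive C57BL/6 mice were cultured with glycolipid at various concentrations for 72 h. IFN-γ and IL-4 in the supernatant were measured by ELISA and expressed as relative activities. Data are means ± SD of duplicates, representative of two experiments; significance by Student's t test.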
# Mus musculus [2] = assay: Elevation of IL4 in C57B/6 mouse at 1 ug, iv after 2 hrs; type: functional, organism-based
# How it was run: (§2)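 Naive C57BL/6 mice given glycolipid at 1 µg/mouse by intravenous injection; serum IFN-γ and IL-4 measured by ELISA at several time points after dosing. Data are means ± SD of three mice, representative of two separate experiments.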
# Splenocyte [3] = assay: Stimulation of IFN-gamma secretion from C57BL/6 mouse splenocytes at 32 ng/mL after 72 hrs; type: functional; how it was run: as §1
# Mus musculus [4] = assay: Elevation of IFN-gamma in C57B/6 mouse at 1 ug, iv after 12 hrs; type: functional, organism-based; how it was run: as §2
# Splenocyte [5] = assay: Stimulation of IFN-gamma secretion from C57BL/6 mouse splenocytes at 125 ng/mL after 72 hrs; type: functional; how it was run: as §1
# Splenocyte [6] = assay: Stimulation of IL4 secretion from C57BL/6 mouse splenocytes at 32 ng/mL after 72 hrs; type: functional; how it was run: as §1
# Mus musculus [7] = assay: Elevation of IL4 in C57B/6 mouse at 1 ug, iv; type: functional, organism-based; how it was run: as §2
# Mus musculus [8] = assay: Elevation of IFN-gamma in C57B/6 mouse at 1 ug, iv; type: functional, organism-based; how it was run: as §2
# DN32.D3 [9] = assay: Stimulation of IL2 production in DN32.D3 cells after 16 hrs; type: functional, cell-based; details: Mus musculus
# How it was run: (§3)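 Rat basophilic leukemia cells transfected with mouse CD1d were pulsed with glycolipid at various concentrations for 4 h, then washed three times with PBS. They were co-cultured with DN32.D3 NKT hybridoma cells (Vα14+) for 16 h, and IL-2 in the supernatant was measured by ELISA. Data are means ± SD of duplicates, representative of two experiments.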
# Splenocyte [10] = assay: Stimulation of IL4 secretion from C57BL/6 mouse splenocytes at 125 ng/mL after 72 hrs relative to alphaGalCer; type: functional; how it was run: as §1
# DN32.D3 [11] = assay: Stimulation of IL2 production in DN32.D3 cells at 500 ng/mL after 16 hrs; type: functional, cell-based; details: Mus musculus; how it was run: as §3
# DN32.D3 [12] = assay: Stimulation of IL2 production in DN32.D3 cells at 32 ng/mL after 16 hrs; type: functional, cell-based; details: Mus musculus; how it was run: as §3
# Splenocyte [13] = assay: Stimulation of IFN-gamma secretion from C57BL/6 mouse splenocytes at 32 ng/mL after 72 hrs relative to alphaGalCer; type: functional; how it was run: as §1
# Splenocyte [14] = assay: Stimulation of IL4 secretion from C57BL/6 mouse splenocytes at 32 ng/mL after 72 hrs relative to alphaGalCer; type: functional; how it was run: as §1
# Splenocyte [15] = assay: Stimulation of IFN-gamma secretion from C57BL/6 mouse splenocytes at 125 ng/mL after 72 hrs relative to alphaGalCer; type: functional; how it was run: as §1
compound,measurement,setting,value
CCCCCCCCCCCCCCCCCCCCCCCCCC(=O)N[C@@H](CO[C@H]1O[C@H](CO)[C@H](O)[C@H](O)[C@H]1O)[C@H](O)[C@H](O)CCCCCCCCCCCCCC [RGI-7000],Activity,Splenocyte [1],0.9 ng/mL
same,Activity,Mus musculus [2],Active
same,Activity,Splenocyte [3],15.6 ng/mL
same,Activity,Mus musculus [4],Active
same,Activity,Splenocyte [5],12.8 ng/mL
same,Activity,Splenocyte [6],1.12 ng/mL
CCCCCCCCCCCCCCCCc1cn([C@@H](CO[C@H]2O[C@H](CO)[C@H](O)[C@H](O)[C@H]2O)[C@H](O)[C@H](O)CCCCCCCCCCCCCC)nn1,Activity,Mus musculus [7],inactive
same,Activity,Mus musculus [8],inactive
same,Activity,DN32.D3 [9],inactive
CCCCCCCCCCCCCC[C@@H](O)[C@@H](O)[C@H](CO[C@H]1O[C@H](CO)[C@H](O)[C@H](O)[C@H]1O)n1cc(CCCCCCC)nn1,Activity,Mus musculus [7],inactive
same,Activity,Mus musculus [8],inactive
same,Activity,Splenocyte [10],Active
CCCCCCCCCCCCCC[C@@H](O)[C@@H](O)[C@H](CO[C@H]1O[C@H](CO)[C@H](O)[C@H](O)[C@H]1O)n1cc(CCCCCC)nn1,Activity,Mus musculus [7],inactive
same,Activity,Mus musculus [8],inactive
same,Activity,DN32.D3 [11],inactive
CCCCCCCCCCCCCCCCCCCCCCCc1cn([C@@H](CO[C@H]2O[C@H](CO)[C@H](O)[C@H](O)[C@H]2O)[C@H](O)[C@H](O)CCCCCCCCCCCCCC)nn1,Activity,Splenocyte [10],Active
CCCCCCCCCCCCCCCCCCCCCCCCc1cn([C@@H](CO[C@H]2O[C@H](CO)[C@H](O)[C@H](O)[C@H]2O)[C@H](O)[C@H](O)CCCCCCCCCCCCCC)nn1,Activity,DN32.D3 [12],Active
same,Activity,Splenocyte [13],4.63 ng/mL
same,Activity,Splenocyte [10],1.09 ng/mL
same,Activity,Splenocyte [14],1.51 ng/mL
same,Activity,Splenocyte [15],11.5 ng/mL
